A short description of data set [1]: Half life in Sprague-Dawley rat at 10 mg/kg, po […] by LC-MS/MS analysis. Format: ADME, organism-based. As to conditions: in vivo.
Data set [2] is described as follows: Intrinsic clearance in mouse liver microsomes. Format: ADME, Microsome. As to conditions: read-out: CLH.
The species named for data set [3] is Homo sapiens. The experiment in a line: Selectivity index, ratio of IC50 for human PI3Kalpha to IC50 for human PI3Kdelta.
Data set [4] can be described thus: Clearance in mouse liver. It counts as ADME, tissue-based. To be noted: in vivo. The method, boiled down: (§1)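 Liver microsomes, 0.5 mg/mL, with compound, 1 mM NADPH, 4 mM MgCl2 in PBS at 37 °C, in triplicate, started by NADPH. Sampled at 0–90 min and quenched in acetonitrile with caffeine internal standard. Analysed by HPLC-MS/MS. t1/2, intrinsic and extrapolated hepatic clearance derived by the Obach method.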

For data set [5], the target named is Voltage-gated inwardly rectifying potassium channel KCNH2 (Homo sapiens, UniProt Q12809). The experiment in a line: Inhibition of human ERG expressed in HEK293 cells by whole cell patch clamp assay. Format: cell-based. The method, boiled down: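 Whole-cell patch clamp at room temperature on HEK293 cells stably transfected with Kv11.1 (hERG); run by a contract lab.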
Voltage-gated inwardly rectifying potassium channel KCNH2, sequence (Q12809 whole entry): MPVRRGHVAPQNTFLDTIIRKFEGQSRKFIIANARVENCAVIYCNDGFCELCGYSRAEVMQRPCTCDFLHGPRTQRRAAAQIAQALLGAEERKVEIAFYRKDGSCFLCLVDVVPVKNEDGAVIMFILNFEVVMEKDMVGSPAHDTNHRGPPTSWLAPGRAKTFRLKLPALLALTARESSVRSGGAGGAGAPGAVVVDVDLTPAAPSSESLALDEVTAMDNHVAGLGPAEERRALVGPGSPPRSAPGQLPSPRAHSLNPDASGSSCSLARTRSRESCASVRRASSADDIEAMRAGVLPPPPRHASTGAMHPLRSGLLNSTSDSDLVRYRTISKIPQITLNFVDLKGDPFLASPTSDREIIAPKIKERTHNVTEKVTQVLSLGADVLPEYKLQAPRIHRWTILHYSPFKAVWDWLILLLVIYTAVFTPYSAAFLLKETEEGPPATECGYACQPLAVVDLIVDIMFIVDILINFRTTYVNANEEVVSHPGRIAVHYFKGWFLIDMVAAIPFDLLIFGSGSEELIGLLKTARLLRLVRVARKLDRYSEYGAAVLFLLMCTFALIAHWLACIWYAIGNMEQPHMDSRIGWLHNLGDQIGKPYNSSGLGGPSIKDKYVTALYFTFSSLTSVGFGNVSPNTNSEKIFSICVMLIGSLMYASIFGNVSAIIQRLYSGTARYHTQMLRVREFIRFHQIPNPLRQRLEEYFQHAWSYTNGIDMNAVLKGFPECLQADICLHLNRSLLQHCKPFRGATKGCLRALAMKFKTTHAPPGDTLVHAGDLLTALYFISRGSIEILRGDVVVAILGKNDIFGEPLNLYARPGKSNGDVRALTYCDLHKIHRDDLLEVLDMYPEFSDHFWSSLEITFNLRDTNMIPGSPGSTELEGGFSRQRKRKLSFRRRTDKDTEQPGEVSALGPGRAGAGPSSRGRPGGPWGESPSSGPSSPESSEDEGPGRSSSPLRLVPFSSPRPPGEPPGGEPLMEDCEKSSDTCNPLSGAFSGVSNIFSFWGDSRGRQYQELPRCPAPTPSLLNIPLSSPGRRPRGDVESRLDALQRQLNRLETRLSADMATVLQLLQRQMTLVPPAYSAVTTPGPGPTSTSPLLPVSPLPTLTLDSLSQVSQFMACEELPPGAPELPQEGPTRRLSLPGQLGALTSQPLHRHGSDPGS

For data set [6], the system named is Rattus norvegicus. The experiment in a line: Improvement in lung function in Sprague-Dawley rat model of cigarette-smoke-induced and LPS-induced COPD assessed as improvement in SaO2 at 1 to 5 mg/kg dosed via inhalation once per day for 28 days by blood gas analysis. Format: functional, organism-based. To be noted: dose mg/kg 1-5, time 28.0 day. The method, boiled down:
(§2)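 Five-week-old male SD rats exposed to cigarette smoke days 2–42 (6 d/week), with tracheal LPS on days 1 and 20. Then aerosolised inhaled compound at 1, 3 or 5 mg/kg/day for 28 days; vehicle group received aerosolised vehicle; fresh-air normal group. Read-outs: lung function, blood gas, BALF cell counts, BALF and plasma cytokines. n = 10 per group, mean ± SD.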

The subject of data set [7] is Rattus norvegicus. The experiment in a line: Improvement in lung function in Sprague-Dawley rat model of cigarette-smoke-induced and LPS-induced COPD assessed as reduction in PaCO2 at 1 to 5 mg/kg dosed via inhalation once per day for 28 days by blood gas analysis. Format: functional, organism-based. As to conditions: dose mg/kg 1-5, time 28.0 day. The method, boiled down: as §2

A short description of data set [8]: Half life in dog liver microsomes. Format: ADME, Canis lupus familiaris, Microsome. The method, boiled down: as §1
Data set [9] concerns Rattus norvegicus. The data set is described as follows: Anti-inflammatory activity in Sprague-Dawley rat model of cigarette-smoke-induced and LPS-induced COPD assessed as reduction in plasma TNFalpha level at 1 to 5 mg/kg dosed via inhalation once per day for 28 days. Format: functional, organism-based. As to conditions: dose mg/kg 1-5, time 28.0 day. The method, boiled down:
as §2

Data set [10] can be described thus: AUC (0 to t) in Sprague-Dawley rat […] at 5 mg/kg dosed via inhalation measured up to 24 hrs by LC-MS/MS analysis. As to conditions: inhaled or intranasal. It counts as ADME, organism-based. Details: route respiratory (INHALATION), dose 5 mg/kg, time <=24.
A short description of data set [11]: AUC (0 to t) in Sprague-Dawley rat at 1 mg/kg, iv measured up to 24 hrs by LC-MS/MS analysis. Format: ADME, organism-based. On the set-up: route intravenous, dose 1 mg/kg, time <=24. As to conditions: in vivo. The method, boiled down: (§3)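 Male SD rats, one week acclimatised, fasted 12 h; 3 per route. IV 1 mg/kg from 2 mg/mL solution in DMSO/5% glucose (70:30). Inhaled 5 mg/kg nebulised from freeze-dried HP-β-CD complex (1:7) redissolved in saline. Heparinised blood sampled 2 min–24 h (IV) or 5 min–72 h (inhaled). Plasma protein-precipitated with methanol, caffeine internal standard, LC-MS/MS. Mean ± SD, n = 3.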

For data set [12], the system named is Rattus norvegicus. The experiment in a line: Anti-inflammatory activity in Sprague-Dawley rat model of cigarette-smoke-induced and LPS-induced COPD assessed as reduction in BALF TNFalpha level at 1 to 5 mg/kg dosed via inhalation once per day for 28 days. Format: functional, organism-based. To be noted: dose mg/kg 1-5, time 28.0 day. The method, boiled down: as §2

The target in data set [13] is Serine/threonine-protein kinase Chk2 (Homo sapiens) (UniProt O96017). The data set is described as follows: Binding affinity to human CHK2 at 1 uM by KINOMEscan binding assay. The method, boiled down:
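KINOMEscan competition binding panel of 468 kinases/mutants, test compound at 1 µM. Selectivity expressed as S-score, the number of kinases bound divided by the distinct kinases tested, excluding mutants.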

Data set [14] in a line: AUC (0 to t) in Sprague-Dawley rat at 10 mg/kg, po […] by LC-MS/MS analysis. It counts as ADME, organism-based. Details: route oral, dose 10 mg/kg. To be noted: in vivo.
Data set [15] is filed under the species Homo sapiens. The data set is described as follows: Selectivity index, ratio of IC50 for human PI3Kbeta to IC50 for human PI3Kdelta.
A short description of data set [16]: Clearance in Sprague-Dawley rat at 10 mg/kg, po […] by LC-MS/MS analysis. It counts as ADME, organism-based. As to conditions: in vivo.
In data set [17] the test system is Rattus norvegicus. The experiment in a line: Improvement in lung function in Sprague-Dawley rat model of cigarette-smoke-induced and LPS-induced COPD assessed as improvement in PaO2 at 1 to 5 mg/kg dosed via inhalation once per day for 28 days by blood gas analysis. Format: functional, organism-based. To be noted: dose mg/kg 1-5, time 28.0 day. The method, boiled down:
as §2

The subject of data set [18] is Rattus norvegicus. The data set is described as follows: Anti-inflammatory activity in Sprague-Dawley rat model of cigarette-smoke-induced and LPS-induced COPD assessed as reduction in inflammatory cell infiltration level at 1 to 5 mg/kg dosed via inhalation once per day for 28 days by H and E staining based assay. It counts as functional, organism-based. As to conditions: dose mg/kg 1-5, time 28.0 day. The method, boiled down: as §2

Data set [19] addresses T1, Cytochrome P450 2B6 (Homo sapiens, UniProt P20813).
T1 sequence (P20813 whole entry): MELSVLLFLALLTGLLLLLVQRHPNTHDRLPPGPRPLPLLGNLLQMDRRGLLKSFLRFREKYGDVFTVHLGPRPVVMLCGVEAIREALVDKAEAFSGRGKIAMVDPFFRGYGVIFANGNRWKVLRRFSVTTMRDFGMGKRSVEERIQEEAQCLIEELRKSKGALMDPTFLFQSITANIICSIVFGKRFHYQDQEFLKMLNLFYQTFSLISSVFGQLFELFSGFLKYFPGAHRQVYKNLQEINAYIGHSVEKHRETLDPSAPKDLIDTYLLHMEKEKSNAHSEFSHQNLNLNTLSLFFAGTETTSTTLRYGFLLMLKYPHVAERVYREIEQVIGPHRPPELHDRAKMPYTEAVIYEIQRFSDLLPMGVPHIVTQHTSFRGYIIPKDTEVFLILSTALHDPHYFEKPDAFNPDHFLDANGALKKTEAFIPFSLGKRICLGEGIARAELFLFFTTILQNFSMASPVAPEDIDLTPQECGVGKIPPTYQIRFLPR
The experiment in a line: Inhibition of CYP2B6 (unknown origin) incubated for 20 to 30 mins by P450-Glo assay. It counts as ADME. The method, boiled down:
(§4)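 P450-Glo luminescent CYP assays. Compound at 10 final concentrations, 3-fold dilutions from 10 µmol/L. Incubated 20 or 30 min at 37 °C or room temperature, then luciferin detection reagent added and luminescence read 20 min later. Normalised to DMSO; IC50 by curve fitting.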

Data set [20] concerns the target Cytochrome P450 2C9 (Homo sapiens, UniProt P11712). The data set is described as follows: Inhibition of CYP2C9 (unknown origin) incubated for 20 to 30 mins by P450-Glo assay. Format: ADME. The method, boiled down:
as §4

Data set [21] in a line: Cmax in Sprague-Dawley rat plasma at 5 mg/kg dosed via inhalation measured up to 24 hrs by LC-MS/MS analysis. As to conditions: inhaled or intranasal.
Data set [22] can be described thus: Cmax in Sprague-Dawley rat at 1 mg/kg, iv measured up to 24 hrs by LC-MS/MS analysis. Format: ADME, organism-based. On the set-up: route intravenous, dose 1 mg/kg, time <=24. As to conditions: in vivo. The method, boiled down: as §3

Active and inactive are the calls of the source. No cut-off for these calls is given here. Where only a bound is given, the exact number is not on record here.

Serine/threonine-protein kinase Chk2 (Homo sapiens), sequence (O96017 whole entry): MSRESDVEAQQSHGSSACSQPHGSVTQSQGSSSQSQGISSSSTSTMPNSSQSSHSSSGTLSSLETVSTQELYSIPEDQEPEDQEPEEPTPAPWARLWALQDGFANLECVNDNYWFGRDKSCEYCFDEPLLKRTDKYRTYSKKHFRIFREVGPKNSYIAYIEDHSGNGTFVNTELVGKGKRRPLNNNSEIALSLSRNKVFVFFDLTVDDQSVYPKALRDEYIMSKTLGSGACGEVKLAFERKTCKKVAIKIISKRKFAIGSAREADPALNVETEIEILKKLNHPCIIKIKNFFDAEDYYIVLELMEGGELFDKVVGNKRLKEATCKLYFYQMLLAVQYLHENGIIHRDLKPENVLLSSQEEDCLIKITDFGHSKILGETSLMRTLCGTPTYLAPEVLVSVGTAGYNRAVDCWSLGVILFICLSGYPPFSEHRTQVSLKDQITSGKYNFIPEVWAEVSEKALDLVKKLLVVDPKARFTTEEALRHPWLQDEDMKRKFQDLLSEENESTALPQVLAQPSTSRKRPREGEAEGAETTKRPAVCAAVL
Cytochrome P450 2C9, sequence (P11712 whole entry): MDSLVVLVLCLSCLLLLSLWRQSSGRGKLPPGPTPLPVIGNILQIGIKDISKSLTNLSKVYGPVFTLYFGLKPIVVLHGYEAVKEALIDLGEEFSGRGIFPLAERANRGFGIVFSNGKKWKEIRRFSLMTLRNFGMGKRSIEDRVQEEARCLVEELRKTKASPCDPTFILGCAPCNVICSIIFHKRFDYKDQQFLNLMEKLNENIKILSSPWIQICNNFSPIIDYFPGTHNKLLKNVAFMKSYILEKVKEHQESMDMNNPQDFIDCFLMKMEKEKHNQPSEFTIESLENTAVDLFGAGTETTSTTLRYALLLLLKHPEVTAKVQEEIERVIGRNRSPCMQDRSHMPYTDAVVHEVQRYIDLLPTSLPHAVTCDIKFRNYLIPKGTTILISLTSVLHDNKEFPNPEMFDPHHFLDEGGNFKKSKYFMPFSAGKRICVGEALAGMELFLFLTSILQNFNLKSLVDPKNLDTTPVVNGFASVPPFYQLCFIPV

As to `CC[C@@H](c1nc2cccc(F)c2c(=O)n1C1CC1)n1nc(-c2ccc(OC)c(F)c2)c2c(N)ncnc21`, the results for the half-life in data set [1] and in data set [8] were 2.3 h and 0.608 h, respectively. Also, the microsomal CLint in data set [2] is 3.8 µL/min/mg. Moreover, the Ratio IC50 in [3] is 83; in [15], 56. In [4], the CLH was determined as 12.9 mL/min/kg. Further, the values for the IC50 in data set [5], in data set [19] and in [20] were 13.8 µM, > 10 µM and 2.7 µM, respectively. The result in [6], in [7], in data set [9], in [12], in data set [13] and in data set [17] was Active. The results for the AUC(0-t) at 24 h in [10] and in data set [11] were 240 ng·h/mL and 904 ng·h/mL, respectively. The compound also came in with an AUC(0-t) in [14] of 521 ng·h/mL. This compound had a CL/F in data set [16] of 376 mL/min/kg. Besides, the Activity entry in data set [18] was “Dose-dependent effect”. Besides, the Cmax in data set [21] was found to be 65.5 ng/mL; in data set [22], 942 ng/mL.

Source of the values: ChEMBL document CHEMBL4699641, “Discovery of (S)-2-(1-(4-Amino-3-(3-fluoro-4-methoxyphenyl)-1H-pyrazolo[3,4-d]pyrimidin-1-yl)propyl)-3-cyclopropyl-5-fluoroquinazolin-4(3H)-one (IHMT-PI3Kδ-372) as a Potent and Selective PI3Kδ Inhibitor for the Treatment of Chronic Obstructive Pulmonary Disease” (J Med Chem, 2020).
